Key:
[1] = molecular target: T1, Adrenergic receptor alpha (Rattus norvegicus) (UniProt P15823+P23944+P43140+P22086+P19328+P22909); assay: Binding affinity to alpha adrenergic receptors in rat aorta; format: tissue-based
Outline: (§1)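 Helical strips of rat aorta (1.5–2 cm × 3–4 mm) were held in Krebs-Henseleit at 37 °C, gassed with 95% O2/5% CO2, at 2 g resting tension, and equilibrated about 2 h. Cumulative contraction curves were recorded isometrically, first for norepinephrine, then after washout and 1 h rest for the test agonist. pD2 (−log ED50) was derived by the Ariens–Van Rossum method. Intrinsic activity is the compound's maximum response divided by the norepinephrine maximum.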

[2] = molecular target: T1, Adrenergic receptor alpha (Rattus norvegicus); assay: Ratio of maximum contraction of rat aorta elicited versus that elicited by noradrenaline (defined as intrinsic activity); format: functional, tissue-based; outline: as §1
[3] = Intrinsic activity of the compound, which is expressed as the ratio of the maximum response to the maximum response to norepinephrine; format: functional; outline: as §1

Row | Structure (SMILES) | pD2 [1] | Ratio [2] | Intrinsic [3]
1 | NCC(O)c1ccc(C2CCCCC2)c(O)c1 (stereo not drawn) | 4.86 | 0.7 | 
2 | NCC(O)c1ccc(O)cc1 (stereo not drawn) | 6.08 | 1.1 | 
3 | NCC(O)c1ccc(O)c(Br)c1 (stereo not drawn) | 5.57 | 1.1 | 
4 | CC(C)c1ccc(C(O)CN)cc1O (stereo not drawn) | 5 | 0.7 | 
5 | NCC(O)c1ccc(Cl)c(O)c1 (stereo not drawn) | 6.35 | 1.1 | 
6 | NCC(O)c1ccc(O)c(I)c1 (stereo not drawn) | 5.5 | 0.9 | 
7 | NCC(O)c1ccc(O)c(Cl)c1 (stereo not drawn) | 5.85 | 1 | 
8 | NCC(O)c1ccc(O)c(C2CCCCC2)c1 (stereo not drawn) | 6.73 | 1.1 | 
9 | COC(=O)c1cc(C(O)CN)ccc1O (stereo not drawn) | 4.85 | 0.9 | 
10 | NC[C@H](O)c1ccc(O)c(O)c1 | 8.8 | 1 | 
11 | NCC(O)c1ccc(O)c(F)c1 (stereo not drawn) | 6.78 | 1 | 
12 | CC(C)c1cc(C(O)CN)ccc1O (stereo not drawn) | 6.53 | 1.2 | 
13 | CCc1cc(C(O)CN)ccc1O (stereo not drawn) | 6.09 | 0.9 | 
14 | Cc1ccc(C(O)CN)cc1O (stereo not drawn) | 5.66 |  | 1.3
15 | NCC(O)c1ccc(Br)c(O)c1 (stereo not drawn) | 5.58 | 1 | 
16 | COc1cc(C(O)CN)ccc1O (stereo not drawn) | 6.23 | 1.1 | 
17 | NCC(O)c1ccc(I)c(O)c1 (stereo not drawn) | 4.99 | 0.9 | 
18 | CS(=O)(=O)Nc1ccc(C(O)CN)cc1O (stereo not drawn) | 3.2 | 0.8 | 
19 | Cc1cc(C(O)CN)ccc1O (stereo not drawn) | 5.96 | 1 | 
20 | CCc1ccc(C(O)CN)cc1O (stereo not drawn) | 5.2 | 1.1 | 
21 | CS(=O)(=O)Nc1cc(C(O)CN)ccc1O (stereo not drawn) | 7.19 | 1.1 | 
22 | NCC(O)c1cccc(O)c1 (stereo not drawn) | 8.21 | 1 | 
23 | NCC(O)c1ccc(O)c(C(=O)O)c1 (stereo not drawn) | 4.07 | 1 | 
24 | COc1ccc(C(O)CN)cc1O (stereo not drawn) | 4.97 | 1 | 

Reference: ChEMBL document CHEMBL1121471, “Synthesis and structure-activity relationships among alpha-adrenergic receptor agonists of the phenylethanolamine type” (J Med Chem, 1980)
